Activity calls are given as the source filed them. No cut-off for these calls is given here.
Assays:
[1] = Cytotoxicity against African green monkey Vero cells assessed as cell viability at 250 ug/ml by MTT assay; assay type: cell-based; conditions: chlorocebus sabaeus, read-out: Activity
Summary of the method: (§1)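 Vero cells were seeded at 2×10^6 cells mL⁻¹ in E-MEM with 10% FBS and antibiotics, then left to attach for 24 h and 48 h before treatment. Dilutions were 62.5–1000 µg/mL in E-MEM. After a PBS wash, cells got MTT 1 mg/mL for 4 h at 37 °C in the dark. Formazan was dissolved in DMSO and read at 540 nm. Viability % = AT/AC × 100. Three independent experiments.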

Mus musculus [2] = experiment: Antiinflammatory activity in BALB/c mouse assessed as inhibition of croton oil-induced ear edema at 166 mg/kg administered topically on ear measured at 6 hrs; assay type: functional; conditions: topical
Summary of the method: (§2)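 Male BALB/c mice (25-35 g, mean 30 g), 3 per group. Ear edema induced with croton oil 2 μg/ear in acetone. Compounds were dosed at 33, 100, 166 and 333 mg/Kg, with indomethacin 33 mg/Kg as positive control. At 6 h a 6 mm ear punch was weighed and compared with untreated ears (edema index). Inhibition % = 100 × (1 − Vt/Vc) versus the control group.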

[3] = Cytotoxicity against African green monkey Vero cells assessed as cell viability at 62.5 ug/ml by MTT assay; assay type: cell-based; conditions: chlorocebus sabaeus, read-out: Activity; summary of the method: as §1
[4] = Cytotoxicity against African green monkey Vero cells assessed as cell viability at 500 ug/ml by MTT assay; assay type: cell-based; conditions: chlorocebus sabaeus, read-out: Activity; summary of the method: as §1
Mus musculus [5] = experiment: Antiinflammatory activity in BALB/c mouse ear assessed as inhibition of croton oil-induced ear redness up to 333 mg/kg administered topically on ear measured at 6 hrs relative to control; assay type: functional, organism-based
Summary of the method: (§3)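 Male BALB/c mice, 3 per group, dosed at 33–333 mg/Kg. Ears were checked at 6 h for heat, redness and swelling against a croton oil-induced control (2 μg/ear in acetone).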

Mus musculus [6] = experiment: Antiinflammatory activity in BALB/c mouse ear assessed as inhibition of croton oil-induced heat in ear up to 333 mg/kg administered topically on ear measured at 6 hrs relative to control; assay type: functional, organism-based; summary of the method: as §3
[7] = Cytotoxicity against African green monkey Vero cells assessed as cell viability at 125 ug/ml by MTT assay; assay type: cell-based; conditions: chlorocebus sabaeus, read-out: Activity; summary of the method: as §1
[8] = Cytotoxicity against African green monkey Vero cells assessed as cell viability at 1000 ug/ml by MTT assay; assay type: cell-based; conditions: chlorocebus sabaeus, read-out: Activity; summary of the method: as §1
Mus musculus [9] = experiment: Antiinflammatory activity in BALB/c mouse ear assessed as inhibition of croton oil-induced ear swelling up to 333 mg/kg administered topically on ear measured at 6 hrs relative to control; assay type: functional, organism-based; summary of the method: as §3
Mus musculus [10] = experiment: Antiinflammatory activity in BALB/c mouse assessed as inhibition of croton oil-induced ear edema at 33 mg/kg administered topically on ear measured at 6 hrs; assay type: functional; conditions: topical; summary of the method: as §2

| Compound | viability at 250 ug/ml [1] | inhibition in vivo at 166 mg/kg (Mus musculus [2]) | viability at 62.5 ug/ml [3] | viability at 500 ug/ml [4] | inhibition (Mus musculus [5]) | inhibition (Mus musculus [6]) | viability at 125 ug/ml [7] | viability at 1000 ug/ml [8] | inhibition (Mus musculus [9]) | inhibition in vivo at 33 mg/kg (Mus musculus [10]) |
| --- | --- | --- | --- | --- | --- | --- | --- | --- | --- | --- |
| O=C1CSC(c2ccc(O)cc2)N1CCN1CCOCC1 (centres undefined) | 83% | 45% | 83% | 79% | Active | Active | 83% | 73% | Active |  |
| Cc1ccc(C2SCC(=O)N2CCN2CCOCC2)cc1 (centres undefined) | 80% | 42% | 87% | 76% | Active | Active | 87% | 73% | Active |  |
| COc1ccc2c(c1)c(CC(=O)O)c(C)n2C(=O)c1ccc(Cl)cc1 [INDOMETHACIN] |  |  |  |  |  |  |  |  |  | 58% |
| O=C1CSC(c2cccc([N+](=O)[O-])c2)N1CCN1CCOCC1 (centres undefined) | 100% | 48% | 100% | 92% | Active | Active | 100% | 92% | Active |  |
| COc1ccc(C2SCC(=O)N2CCN2CCOCC2)cc1 (centres undefined) | 100% | 54% | 100% | 90% | Active | Active | 100% | 89% | Active |  |
| O=C1CSC(c2ccc(F)cc2)N1CCN1CCOCC1 (centres undefined) | 100% | 39% | 100% | 91% | Active | Active | 100% | 89% | Active |  |
| O=C1CSC(c2ccccc2[N+](=O)[O-])N1CCN1CCOCC1 (centres undefined) | 98% | 50% | 98% | 91% | Active | Active | 98% | 83% | Active |  |
| O=C1CSC(c2ccc(Cl)cc2)N1CCN1CCOCC1 (centres undefined) | 87% | 44% | 87% | 76% | Active | Active | 87% | 74% | Active |  |
